Test results: ChEMBL document CHEMBL1121813, “Dihydrochalcone sweeteners. A study of the atypical temporal phenomena” (1981)

Columns and labels:
Format in all cases: functional
Homo sapiens [1] = species on record: Homo sapiens; test: Sour character at a concentration of 501 ppm (mean value)
Homo sapiens [2] = species on record: Homo sapiens; test: Experimentally determined perceived intensity of compound at a concentration of 501 ppm (mean value)
How it was run: (§1)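 Trained human sensory panel of judges tasted aqueous solutions of the compound. Samples had to be ≥95 weight % pure (HPLC, proton titration, Karl Fischer), non-mutagenic in five Salmonella typhimurium strains with and without microsomal activation, and non-toxic in a single-oral-dose mouse test. Perceived intensity (Ip) was read from time–intensity curves at 4- or 6-s intervals and averaged. Outliers at the 95% level were rejected by t-value. Values reported as mean (2Sm).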

Homo sapiens [3] = species on record: Homo sapiens; test: Intensity calculated on a molar basis relative to a 0.25 M sucrose solution at a concentration of 501 ppm (mean value)
How it was run: (§2)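 Trained human judges tasted aqueous solutions of the test compound; compounds were first required to be ≥95 weight percent pure and free of mutagenicity (five Salmonella typhimurium strains, ± microsomal activation) and of single oral dose mouse toxicity. Molar intensity I_m = perceived intensity × (0.25 M sucrose / compound molar concentration). The mean is reported with 2S_m limits; outliers were rejected at 95% confidence by t-value.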

Homo sapiens [4] = species on record: Homo sapiens; test: Bitter character at a concentration of 501 ppm (mean value)
How it was run: (§3)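 Trained human panel tasted aqueous solutions. Each judge reported whether there was an aftertaste and its character (sweet, bitter or bitter-sweet). The value is the percentage of judgments reporting a bitter aftertaste.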

Homo sapiens [5] = species on record: Homo sapiens; test: Sweet / Bitter character at a concentration of 501 ppm (mean value); 0/100
Homo sapiens [6] = species on record: Homo sapiens; test: Salty character at a concentration of 501 ppm (mean value)
Homo sapiens [7] = species on record: Homo sapiens; test: Intensity calculated on a weight basis relative to an 85500 ppm sucrose solution at a concentration of 501 ppm (mean value)
How it was run: (§4)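 Trained human panel tasted aqueous solutions of purity-checked (≥95 weight percent) compounds cleared for mutagenicity and mouse oral toxicity. Weight-basis intensity I_w = perceived intensity × (85500 ppm sucrose / compound concentration in ppm). The mean is reported with 2S_m limits; data deviating excessively at 95% confidence were rejected by the t-value method.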

Homo sapiens [8] = species on record: Homo sapiens; test: Number of taste judgments per compound
Homo sapiens [9] = species on record: Homo sapiens; test: Percentage of judgments reporting an aftertaste at a concentration of 501 ppm and character thereof
Homo sapiens [10] = species on record: Homo sapiens; test: Sweet character at a concentration of 501 ppm (mean value)
Homo sapiens [11] = species on record: Homo sapiens; test: Other taste character at a concentration of 501 ppm (mean value)
How it was run: (§5)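 Trained human sensory panel (Swartz method) tasted dilute aqueous solutions of the compounds, which had to be ≥95 weight percent pure and free of mutagenicity and toxicity. Taste character is reported as the mean value with 2S_m limits. Data deviating excessively at the 95% confidence level were rejected by the t-value method.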

Homo sapiens [12] = species on record: Homo sapiens; test: Sweet / Bitter character at a concentration of 54 ppm (mean value); 14/86
Homo sapiens [13] = species on record: Homo sapiens; test: Sweet character at a concentration of 54 ppm (mean value)
Homo sapiens [14] = species on record: Homo sapiens; test: Experimentally determined perceived intensity of compound at a concentration of 54 ppm (mean value); how it was run: as §1
Homo sapiens [15] = species on record: Homo sapiens; test: Sour character at a concentration of 54 ppm (mean value)
Homo sapiens [16] = species on record: Homo sapiens; test: Other taste character at a concentration of 54 ppm (mean value); how it was run: as §5
Homo sapiens [17] = species on record: Homo sapiens; test: Intensity calculated on a molar basis relative to a 0.25 M sucrose solution at a concentration of 54 ppm (mean value); how it was run: as §2
Homo sapiens [18] = species on record: Homo sapiens; test: Percentage of judgments reporting an aftertaste at a concentration of 54 ppm and character thereof
Homo sapiens [19] = species on record: Homo sapiens; test: Bitter character at a concentration of 54 ppm (mean value); how it was run: as §3
Homo sapiens [20] = species on record: Homo sapiens; test: Salty character at a concentration of 54 ppm (mean value)
Homo sapiens [21] = species on record: Homo sapiens; test: Intensity calculated on a weight basis relative to an 85500 ppm sucrose solution at a concentration of 54 ppm (mean value); how it was run: as §4
Homo sapiens [22] = species on record: Homo sapiens; test: Experimentally determined perceived intensity of compound at a concentration of 250 ppm (mean value); how it was run: as §1
Homo sapiens [23] = species on record: Homo sapiens; test: Intensity calculated on a molar basis relative to a 0.25 M sucrose solution at a concentration of 250 ppm (mean value); how it was run: as §2
Homo sapiens [24] = species on record: Homo sapiens; test: Intensity calculated on a weight basis relative to an 85500 ppm sucrose solution at a concentration of 250 ppm (mean value); how it was run: as §4
Homo sapiens [25] = species on record: Homo sapiens; test: Sweet character at a concentration of 250 ppm (mean value); how it was run: as §5
Homo sapiens [26] = species on record: Homo sapiens; test: Percentage of judgments reporting an aftertaste at a concentration of 250 ppm and character thereof
How it was run: (§6)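 Trained judges tasted aqueous solutions of the compounds, which had to be ≥95 weight percent pure and to have passed mutagenicity and single oral dose toxicity screening. The value is the percentage of panel judgments reporting an aftertaste. Where given, its character is recorded as sweet, bitter or bitter-sweet.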

Homo sapiens [27] = species on record: Homo sapiens; test: Sweet / Bitter character at a concentration of 250 ppm (mean value); 94/6
Homo sapiens [28] = species on record: Homo sapiens; test: Bitter character at a concentration of 250 ppm (mean value); how it was run: as §3
Homo sapiens [29] = species on record: Homo sapiens; test: Sour character at a concentration of 250 ppm (mean value); how it was run: as §5
Homo sapiens [30] = species on record: Homo sapiens; test: Other taste character at a concentration of 250 ppm (mean value); how it was run: as §5
Homo sapiens [31] = species on record: Homo sapiens; test: Salty character at a concentration of 250 ppm (mean value); how it was run: as §5
Homo sapiens [32] = species on record: Homo sapiens; test: Percentage of judgments reporting an aftertaste at a concentration of 495 ppm and character thereof
Homo sapiens [33] = species on record: Homo sapiens; test: Experimentally determined perceived intensity of compound at a concentration of 495 ppm (mean value); how it was run: as §1
Homo sapiens [34] = species on record: Homo sapiens; test: Salty character at a concentration of 248 ppm (mean value)
Homo sapiens [35] = species on record: Homo sapiens; test: Bitter character at a concentration of 248 ppm (mean value); how it was run: as §3
Homo sapiens [36] = species on record: Homo sapiens; test: Intensity calculated on a weight basis relative to an 85500 ppm sucrose solution at a concentration of 248 ppm (mean value); how it was run: as §4
Homo sapiens [37] = species on record: Homo sapiens; test: Sweet / Bitter character at a concentration of 248 ppm (mean value); 8/92
Homo sapiens [38] = species on record: Homo sapiens; test: Sweet character at a concentration of 248 ppm (mean value)
Homo sapiens [39] = species on record: Homo sapiens; test: Sour character at a concentration of 248 ppm (mean value)
Homo sapiens [40] = species on record: Homo sapiens; test: Other taste character at a concentration of 248 ppm (mean value); how it was run: as §5
Homo sapiens [41] = species on record: Homo sapiens; test: Percentage of judgments reporting an aftertaste at a concentration of 248 ppm and character thereof; how it was run: as §6
Homo sapiens [42] = species on record: Homo sapiens; test: Intensity calculated on a molar basis relative to a 0.25 M sucrose solution at a concentration of 248 ppm (mean value); how it was run: as §2
Homo sapiens [43] = species on record: Homo sapiens; test: Experimentally determined perceived intensity of compound at a concentration of 248 ppm (mean value); how it was run: as §1
Homo sapiens [44] = species on record: Homo sapiens; test: Experimentally determined perceived intensity of compound at a concentration of 2000 ppm (mean value); how it was run: as §1
Homo sapiens [45] = species on record: Homo sapiens; test: Sour character at a concentration of 2000 ppm (mean value); how it was run: as §5
Homo sapiens [46] = species on record: Homo sapiens; test: Percentage of judgments reporting an aftertaste at a concentration of 2000 ppm and character thereof; how it was run: as §6
Homo sapiens [47] = species on record: Homo sapiens; test: Sweet / Bitter character at a concentration of 2000 ppm (mean value); 0/100
Homo sapiens [48] = species on record: Homo sapiens; test: Bitter character at a concentration of 2000 ppm (mean value); how it was run: as §3
Homo sapiens [49] = species on record: Homo sapiens; test: Salty character at a concentration of 2000 ppm (mean value); how it was run: as §5
Homo sapiens [50] = species on record: Homo sapiens; test: Other taste character at a concentration of 2000 ppm (mean value)
How it was run: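 Trained human panel tasted aqueous solutions of each compound. Aftertaste is scored as the percentage of judgments reporting one, with its character coded sweet (s), bitter (b) or bitter-sweet (bs).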

Homo sapiens [51] = species on record: Homo sapiens; test: Intensity calculated on a molar basis relative to a 0.25 M sucrose solution at a concentration of 2000 ppm (mean value); how it was run: as §2
Homo sapiens [52] = species on record: Homo sapiens; test: Sweet character at a concentration of 2000 ppm (mean value); how it was run: as §5
Homo sapiens [53] = species on record: Homo sapiens; test: Intensity calculated on a weight basis relative to an 85500 ppm sucrose solution at a concentration of 2000 ppm (mean value); how it was run: as §4
Homo sapiens [54] = species on record: Homo sapiens; test: Experimentally determined perceived intensity of compound at a concentration of 4100 ppm (mean value); how it was run: as §1

O=C([O-])COc1cc(O)c(C(=O)CCc2ccccc2)c(O)c1.[Na+]
Taste character (Homo sapiens [1]): 0
IP (Homo sapiens [2]): 0.91
IM (Homo sapiens [3]): 150
Taste character (Homo sapiens [4]): 79
Taste character (Homo sapiens [5]): 0
Taste character (Homo sapiens [6]): 0
IW (Homo sapiens [7]): 160
Judgments (Homo sapiens [8]): 12
Judgments (Homo sapiens [9]): 100
Taste character (Homo sapiens [10]): 0
Taste character (Homo sapiens [11]): 21

COc1ccc(CC(=O)c2c(O)cc(O)cc2O)cc1O
Taste character (Homo sapiens [12]): 14
Taste character (Homo sapiens [13]): 11
IP (Homo sapiens [14]): 0.11
Taste character (Homo sapiens [15]): 0
Taste character (Homo sapiens [16]): 19
IM (Homo sapiens [17]): 150
Judgments (Homo sapiens [8]): 12
Judgments (Homo sapiens [18]): 0
Taste character (Homo sapiens [19]): 70
Taste character (Homo sapiens [20]): 0
IW (Homo sapiens [21]): 170

COc1ccc(CCC(=O)c2c(O)cc(OCCNS(=O)(=O)[O-])cc2O)cc1O.[K+]
IP (Homo sapiens [22]): 1.03
IM (Homo sapiens [23]): 480
IW (Homo sapiens [24]): 350
Taste character (Homo sapiens [25]): 89
Judgments (Homo sapiens [26]): 100
Taste character (Homo sapiens [27]): 94
Judgments (Homo sapiens [8]): 12
Taste character (Homo sapiens [28]): 6
Taste character (Homo sapiens [29]): 0
Taste character (Homo sapiens [30]): 5
Taste character (Homo sapiens [31]): 0

COc1ccc(CCC(=O)c2c(O)cc(OC(C(=O)[O-])C(=O)[O-])cc2O)cc1O.[Na+].[Na+]
Judgments (Homo sapiens [32]): 0
Judgments (Homo sapiens [8]): 1
IP (Homo sapiens [33]): 0

O=C([O-])COc1cc(O)c(C(=O)CCc2ccc(O)c(O)c2)c(O)c1.[Na+]
Taste character (Homo sapiens [34]): 0
Taste character (Homo sapiens [35]): 33
IW (Homo sapiens [36]): 52
Taste character (Homo sapiens [37]): 8
Judgments (Homo sapiens [8]): 12
Taste character (Homo sapiens [38]): 3
Taste character (Homo sapiens [39]): 0
Taste character (Homo sapiens [40]): 64
Judgments (Homo sapiens [41]): 38
IM (Homo sapiens [42]): 56
IP (Homo sapiens [43]): 0.15

CC(=O)c1c(O)cc(OCC(=O)[O-])cc1O.[Na+]
IP (Homo sapiens [44]): 0.25
Taste character (Homo sapiens [45]): 0
Judgments (Homo sapiens [46]): 0
Taste character (Homo sapiens [47]): 0
Taste character (Homo sapiens [48]): 100
Judgments (Homo sapiens [8]): 1
Taste character (Homo sapiens [49]): 0
Taste character (Homo sapiens [50]): 0
IM (Homo sapiens [51]): 0
Taste character (Homo sapiens [52]): 0
IW (Homo sapiens [53]): 10

COc1ccc(-c2cc(=O)c3c(O)cc(OCCCS(=O)(=O)[O-])cc3o2)cc1O.[K+]
IP (Homo sapiens [54]): 0
Judgments (Homo sapiens [8]): 1
